In the library only some 5.9% were active in any assay of this set; here they are far more common.
IDH1 mut inh = inhibitors of IDH1 R132H reductase, primary screen, biochemical, plate reader, single point; Isocitrate dehydrogenase [NADP] cytoplasmic (Homo sapiens), O75874; diaphorase/resazurin fluorescence, 60 min; inhibition, % at 10 µM; 70,000 tested, 0.18% active; AID 624101, 2012; in the data active = inhibition above about 34%; inconclusive = no clear call, values can overlap the other calls; inactive = below about 11%;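 also: 0% = DMSO and 100% = no enzyme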
T cruzi growth-1 = T. cruzi intracellular proliferation inhibitors, primary screen, cell-based, beta-gal Tulahuen parasites, NIH3T3 host, luminescence; 77,000 tested, 5.9% active; AID 624255, 2012; T. cruzi beta-gal in NIH3T3, GalScreen luminescence, 90 h; inhibition, % at 8.34 µM;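 active = mean inhibition above about 93%, with at least 55% of replicates each passing it, limit read from the data, passing the limit was not always enough; inconclusive = only one of those two conditions holds; inactive = neither condition holds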
KDM4C inh = inhibitors of GASC-1 (KDM4C) histone demethylase, primary screen, biochemical, single concentration HTS | 96,000 tested, 0.15% active | GST-KDM4C 2-372, H3K9me3 peptide, LANCE TR-FRET | inhibition, % at 12.5 µM | AID 720574, 2013;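 active = mean replicate inhibition above about 25%, with at least 55% of replicates also reaching it, limit read from the data, passing the limit was not always enough; inconclusive = only one of those two conditions met; inactive = neither condition met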
Target sequence (Q9H3R0 2-372 limits assumed): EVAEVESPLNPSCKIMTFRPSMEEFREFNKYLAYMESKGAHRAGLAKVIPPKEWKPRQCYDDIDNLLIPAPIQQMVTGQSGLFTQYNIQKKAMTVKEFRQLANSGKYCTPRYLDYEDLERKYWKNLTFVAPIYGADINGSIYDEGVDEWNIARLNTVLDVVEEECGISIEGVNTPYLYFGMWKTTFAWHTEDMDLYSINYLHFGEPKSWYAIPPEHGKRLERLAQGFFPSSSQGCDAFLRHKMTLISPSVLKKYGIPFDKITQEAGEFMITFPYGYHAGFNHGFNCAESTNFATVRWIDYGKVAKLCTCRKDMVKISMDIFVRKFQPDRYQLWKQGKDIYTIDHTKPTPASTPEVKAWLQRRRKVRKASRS
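System: N-terminal GST-fused human GASC-1 (KDM4C) fragment, residues 2-372; amount: enzyme final amount 10 nM; incubation: reaction 30 min RT, detection step 1 h RT; medium: HEPES buffer, pH 7.5, plus ascorbate; technique: LANCE TR-FRET, Eu antibody, ULight-streptavidin, EDTA, ex 340 nm, em 618/671 nm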
Pf Dd2 growth = P. falciparum Dd2 growth inhibitors, primary screen, SYBR Green fluorescence, single dose replicates; activity change, % at 10 µM; AID 1159554, 2015; 94,000 tested, 2.3% active; 72 h; hits give low values; in the data active = activity change below about -80%; inconclusive = no clear call, values can overlap the other calls
T cruzi growth-2 = T. cruzi intracellular proliferation inhibitors, confirmation, cell-based, NIH3T3 host, beta-gal parasite, luminescence, cherry-pick; inhibition, % at 8.35 µM; 5,600 tested, 72% active; AID 651739, 2012; shares compounds with T cruzi growth-1; T. cruzi beta-gal in NIH3T3, GalScreen luminescence, 90 h;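 active = mean replicate inhibition above about 95% and at least 55% of replicates individually reaching it, limit read from the data; inconclusive = only one of the two criteria is met; inactive = neither criterion is met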
T cruzi growth-3 = inhibitors of intracellular T. cruzi replication, confirmation, NIH3T3 host cells, beta-gal parasites, cherry-pick, set 2; shares compounds with T cruzi growth-1; T. cruzi beta-gal in NIH3T3, GalScreen luminescence, 90 h; 5,600 tested, 21% active; inhibition, % at 2.09 µM;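 active = mean inhibition above about 95%, with at least 55% of replicates also reaching it, limit read from the data; inconclusive = meets just one of the two conditions; inactive = meets neither condition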;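 also: plate controls were neutral control median for no effect and positive control median for full effect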
3T3 cytotox = cytotoxicity in mouse NIH/3T3 fibroblasts, confirmation, cytotoxicity control for T. cruzi proliferation inhibitor project, cell-based, cherry-pick, single point | shares compounds with T cruzi growth-1 | NIH/3T3 viability, CellTiter-Glo ATP luminescence, 90 h | cytotoxicity (signal decrease), % at 8.35 µM | 5,600 tested, 14% active | AID 651742, 2012;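 active = mean signal decrease across replicates above about 35% based on untreated-well scatter, with enough replicates individually passing, limit read from the data; inconclusive = no rule stated though some were filed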;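 also: 0% = median of neutral control wells and 100% = median of positive control wells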
NIH3T3 tox 2 = NIH/3T3 fibroblast cytotoxicity, confirmation, cytotoxicity control, cell-based, cherry-pick, single point, set 2; shares compounds with T cruzi growth-1; NIH/3T3 viability, CellTiter-Glo ATP luminescence, 90 h; inhibition, % at 24.9 µM; 5,600 tested, 56% active; AID 651744, 2012;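 active = mean loss of cell viability signal at or above a set limit, and enough replicates individually reaching it; inconclusive = meets only the mean limit or only the replicate share; inactive = meets neither condition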;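 also: 0% = median of neutral control wells and 100% = median of positive control wells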
* marks the source's active call; other numbers are inactive results; u = inconclusive; x = no result shown.

SMILES | IDH1 mut inh | T cruzi growth-1 | KDM4C inh | Pf Dd2 growth | T cruzi growth-2 | T cruzi growth-3 | 3T3 cytotox | NIH3T3 tox 2
C[C@H]1CCCCO[C@@H](CN(C)C(=O)Nc2ccc3c(c2)OCO3)[C@@H](C)CN([C@@H](C)CO)C(=O)c2cc(NC(=O)Cc3ccccc3)ccc2O1 | 0 | u | 1 | -60 | 103* | 11 | 6 | -9
OC[C@H]1[C@H](c2ccc(/C=C/c3ccccc3)cc2)[C@@H]2CN(Cc3cccnc3)CCCCN12 | x | 104* | -1 | -71 | 108* | 65 | 0 | 104*
CC(C)CC#Cc1ccc2c(c1)O[C@H](CN(C)C(=O)C1CCCCC1)[C@@H](C)CN([C@@H](C)CO)S2(=O)=O | x | 112* | -1 | -39 | 100* | 116* | 10 | 104*
COc1ccc(CN(C)C[C@H]2OCCCC[C@H](C)Oc3ccc(NC(=O)C4CCCCC4)cc3C(=O)N([C@H](C)CO)C[C@H]2C)cc1 | 9 | 107* | 2 | -53 | 73 | 35 | 5 | 26*
C[C@H]1CN([C@@H](C)CO)C(=O)c2cc(C#Cc3ccccc3)cnc2O[C@@H]1CN(C)C(=O)CCN1CCCCC1 | -1 | 26 | -4 | -52 | x | x | x | x
C[C@H](CO)N1C[C@H](C)[C@@H](CN(C)Cc2ccc(-c3ccccc3)cc2)Oc2ccc(NS(=O)(=O)c3ccc(Cl)cc3)cc2C1=O | x | 96 | 0 | 7 | x | x | x | x
CC(Sc1nc(-c2ccccc2)c(C#N)c(=O)[nH]1)C(=O)Nc1cccc(Cl)c1 (centres undefined) | 1 | x | x | x | x | x | x | x
C[C@@H]1CCCCO[C@@H](CN(C)C)[C@@H](C)CN([C@H](C)CO)C(=O)c2cc(NC(=O)CCCCCC(=O)Nc3ccccc3N)ccc2O1 | x | x | 8 | 25 | x | x | x | x
Cc1noc(C)c1NC(=O)N1C[C@@H](O)COC[C@@H]2O[C@H](CC(=O)NCC3CC3)CC[C@H]21 | x | u | 4 | x | u | 4 | -1 | -3
COc1ccccc1C#Cc1ccc([C@H]2[C@H]3CN(C(=O)C4CC4)CCCCN3[C@H]2CO)cc1 | x | 101* | x | -21 | 100* | 57 | 30 | 48*
CC(C)CC#Cc1ccc2c(c1)O[C@@H](CN(C)C(=O)NC(C)C)[C@@H](C)CN([C@@H](C)CO)S2(=O)=O | 0 | 55 | -2 | -3 | x | x | x | x
Cc1ccccc1NS(=O)(=O)c1cc(C(=O)NCC2CCCO2)ccc1C (centres undefined) | -1 | x | x | x | x | x | x | x
OC[C@H]1[C@H](c2ccc(C#Cc3ccccc3)cc2)[C@H]2CN(CC3CCOCC3)CCCCN21 | x | 102* | -1 | -57 | 109* | 87 | 76* | 105*
O=C(Nc1ccccc1F)N1CCCCN2[C@H](CO)[C@H](c3ccc(C4=CCCC4)cc3)[C@@H]2C1 | x | 110* | -2 | 1 | 109* | 62 | -6 | 13
C[C@@H]1CN([C@H](C)CO)C(=O)c2cc(NC(=O)Cc3ccccc3)ccc2O[C@@H]1CN(C)Cc1ccc(Cl)c(Cl)c1 | 1 | 109* | 0 | -3 | 109* | 88 | 20 | 93*
Cc1ccc(-c2cc(C(F)(F)F)n3nc(C(=O)NCc4cc(C)n(C)n4)cc3n2)cc1C | 0 | x | x | x | x | x | x | x
